Reference: ChEMBL document CHEMBL3085755, “Synthesis of 3-spiromorpholinone androsterone derivatives as inhibitors of 17β-hydroxysteroid dehydrogenase type 3” (Bioorg Med Chem Lett, 2013)

Legend:
[1] = target: T1, 17-beta-hydroxysteroid dehydrogenase type 3 (Rattus norvegicus) (UniProt O54939); assay: Inhibition of 17beta-HSD3 in rat testes microsomal fraction using [14C]-4-androstene-3,17-dione as substrate assessed as testosterone formation at 1 uM after 2 hrs by thin layer chromatography; assay type: microsomes; conditions: Testis
T1 sequence (whole entry): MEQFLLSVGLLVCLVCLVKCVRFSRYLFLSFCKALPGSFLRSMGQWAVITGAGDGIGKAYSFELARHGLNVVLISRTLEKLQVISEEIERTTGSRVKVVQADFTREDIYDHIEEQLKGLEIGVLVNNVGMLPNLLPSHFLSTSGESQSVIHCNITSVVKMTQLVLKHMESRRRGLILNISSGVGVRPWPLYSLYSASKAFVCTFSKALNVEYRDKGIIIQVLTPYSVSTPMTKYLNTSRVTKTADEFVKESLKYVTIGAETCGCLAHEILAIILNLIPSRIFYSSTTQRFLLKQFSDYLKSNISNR
Summary of the method: (§1)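 Rat testis microsomes supplying 17β-HSD3, converting [14C]-4-androstene-3,17-dione (50 nM) into testosterone. Inhibition of this transformation is measured at a fixed inhibitor concentration and expressed as mean ± SD of triplicate.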

[2] = target: T2, 17-beta-hydroxysteroid dehydrogenase type 3 (Rattus norvegicus, UniProt O54939); assay: Inhibition of 17beta-HSD3 in rat testes microsomal fraction using [14C]-4-androstene-3,17-dione as substrate assessed as testosterone formation after 2 hrs by thin layer chromatography
T2 sequence (O54939 whole entry): T1 sequence (whole entry)
Summary of the method: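 Rat testis microsomal fraction as 17β-HSD3 source, converting [14C]-Δ4-dione (50 nM) to [14C]-testosterone. Activity is plotted against log inhibitor concentration. IC50 is fitted from the inhibition curves. Values are mean ± SD of triplicates.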

[3] = target: T1, 17-beta-hydroxysteroid dehydrogenase type 3 (Rattus norvegicus); assay: Inhibition of 17beta-HSD3 in rat testes microsomal fraction using [14C]-4-androstene-3,17-dione as substrate assessed as testosterone formation at 0.1 uM after 2 hrs by thin layer chromatography; assay type: microsomes; conditions: Testis; summary of the method: as §1

SMILES	inhibition [1] [%]	IC50 [2] [nM]	inhibition [3] [%]
C[C@]12CC[C@@]3(C[C@@H]1CC[C@@H]1[C@@H]2CC[C@]2(C)C(=O)CC[C@@H]12)CN(Cc1ccccc1)[C@@H](Cc1ccccc1)C(=O)O3	90.4	58	58.2
C[C@]12CC[C@@]3(C[C@@H]1CC[C@@H]1[C@@H]2CC[C@]2(C)C(=O)CC[C@@H]12)CN(Cc1ccccc1)[C@H](Cc1ccccc1)C(=O)O3	87.3	–	25.6
C[C@]12CC[C@]3(CN[C@@H](Cc4ccccc4)C(=O)O3)C[C@@H]1CC[C@@H]1[C@@H]2CC[C@]2(C)C(=O)CC[C@@H]12	92	22	48.8
O=C1OC2(CCCCC2)CN(Cc2ccccc2)[C@H]1Cc1ccccc1	24.3	–	24.2
C[C@]12CC[C@]3(CN[C@H](Cc4ccccc4)C(=O)O3)C[C@@H]1CC[C@@H]1[C@@H]2CC[C@]2(C)C(=O)CC[C@@H]12	63.2	–	18.5
CC1CN(S(=O)(=O)c2ccccc2C(F)(F)F)C(C)CN1C[C@@]1(O)CC[C@@]2(C)[C@@H](CC[C@@H]3[C@@H]2CC[C@]2(C)C(=O)CC[C@@H]32)C1 (stereo partly specified)	–	14	47.3
O=C1OC2(CCCCC2)CN[C@H]1Cc1ccccc1	19.5	–	6.2
